Series [1] in a line: Aqueous solubility at pH 7.4. It is filed as physicochemical. In short, it runs like this: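 Aqueous solubility measured at pH 7.4, reported in µg/mL.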
The target in series [2] is Serine/threonine-protein kinase mTOR (Homo sapiens, UniProt P42345). In words: Inhibition of mTOR. In outline: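 DELFIA-format mTOR kinase assay monitoring phosphorylation of His6-S6K substrate.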
Series [3] addresses Phosphatidylinositol 4,5-bisphosphate 3-kinase catalytic subunit alpha isoform (Homo sapiens, UniProt P42336). In words: Inhibition of PI3Kalpha.
Series [4] addresses Phosphatidylinositol 4,5-bisphosphate 3-kinase catalytic subunit gamma isoform (Homo sapiens, UniProt P48736). As to the kind of experiment: Inhibition of PI3Kgamma. In short, it runs like this:
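Fluorescence polarization assays for PI3K-α (p110α) and PI3K-γ (p110γ) monitored PIP3 production.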

The next series concerns PC-3. As to the kind of experiment: Antiproliferative activity against human PC3 cells. Type of series: functional, cell-based. In short, it runs like this: (§1)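 Cell growth density monitored in Caco-2 (epithelial colorectal adenocarcinoma), LoVo (colon carcinoma) and PC3MM2/PC3 (prostate cancer) cultures; IC50 from means of two experiments.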
In another series the test system is LoVo. In words: Antiproliferative activity against human LoVo cells. Type of series: functional, cell-based. In short, it runs like this:
as §1

The next series has as its system Caco-2. In words: Antiproliferative activity against human Caco-2 cells. It is filed as functional, cell-based. In outline:
as §1

The next series deals with CYP3A4 (Homo sapiens, UniProt P08684). In words: Inhibition of CYP3A4 at 3 uM. Type of series: ADME.
Series [5] is described as follows: Inhibition of PI3K in human PC3 cells assessed as inhibition AKT phosphorylation after 6 hrs by densitometry. It is filed as cell-based. The conditions noted are these: PC-3, 6 h. In short, it runs like this: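 PC-3 prostate cancer cells exposed to DMSO, 10 µM […] as positive control, or graded doses of test agent for 6 h. Lysates immunoblotted for Akt phosphorylated at Thr308 and for p-4EBP1. Inhibition assessed by densitometry of the p-Akt blots.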

pIC50: −log10 of the molar value. Converted amounts (≈) assume the structure as drawn.

Chain of CYP3A4 (P08684 whole entry): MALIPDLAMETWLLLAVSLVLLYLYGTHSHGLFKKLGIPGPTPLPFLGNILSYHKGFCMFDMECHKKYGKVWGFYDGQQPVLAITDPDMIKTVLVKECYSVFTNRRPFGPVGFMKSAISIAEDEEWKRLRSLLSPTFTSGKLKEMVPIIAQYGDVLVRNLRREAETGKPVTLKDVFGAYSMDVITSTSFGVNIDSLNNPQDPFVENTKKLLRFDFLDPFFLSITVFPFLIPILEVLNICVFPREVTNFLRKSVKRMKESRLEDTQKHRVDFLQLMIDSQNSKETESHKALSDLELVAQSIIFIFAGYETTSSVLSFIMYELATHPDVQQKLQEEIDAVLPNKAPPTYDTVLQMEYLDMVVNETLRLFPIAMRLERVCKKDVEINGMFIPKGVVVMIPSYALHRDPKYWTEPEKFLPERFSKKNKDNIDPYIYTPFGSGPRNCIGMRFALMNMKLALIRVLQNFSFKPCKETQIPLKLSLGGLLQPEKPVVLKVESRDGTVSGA
Chain of Phosphatidylinositol 4,5-bisphosphate 3-kinase catalytic subunit gamma isoform (P48736 whole entry, canonical isoform): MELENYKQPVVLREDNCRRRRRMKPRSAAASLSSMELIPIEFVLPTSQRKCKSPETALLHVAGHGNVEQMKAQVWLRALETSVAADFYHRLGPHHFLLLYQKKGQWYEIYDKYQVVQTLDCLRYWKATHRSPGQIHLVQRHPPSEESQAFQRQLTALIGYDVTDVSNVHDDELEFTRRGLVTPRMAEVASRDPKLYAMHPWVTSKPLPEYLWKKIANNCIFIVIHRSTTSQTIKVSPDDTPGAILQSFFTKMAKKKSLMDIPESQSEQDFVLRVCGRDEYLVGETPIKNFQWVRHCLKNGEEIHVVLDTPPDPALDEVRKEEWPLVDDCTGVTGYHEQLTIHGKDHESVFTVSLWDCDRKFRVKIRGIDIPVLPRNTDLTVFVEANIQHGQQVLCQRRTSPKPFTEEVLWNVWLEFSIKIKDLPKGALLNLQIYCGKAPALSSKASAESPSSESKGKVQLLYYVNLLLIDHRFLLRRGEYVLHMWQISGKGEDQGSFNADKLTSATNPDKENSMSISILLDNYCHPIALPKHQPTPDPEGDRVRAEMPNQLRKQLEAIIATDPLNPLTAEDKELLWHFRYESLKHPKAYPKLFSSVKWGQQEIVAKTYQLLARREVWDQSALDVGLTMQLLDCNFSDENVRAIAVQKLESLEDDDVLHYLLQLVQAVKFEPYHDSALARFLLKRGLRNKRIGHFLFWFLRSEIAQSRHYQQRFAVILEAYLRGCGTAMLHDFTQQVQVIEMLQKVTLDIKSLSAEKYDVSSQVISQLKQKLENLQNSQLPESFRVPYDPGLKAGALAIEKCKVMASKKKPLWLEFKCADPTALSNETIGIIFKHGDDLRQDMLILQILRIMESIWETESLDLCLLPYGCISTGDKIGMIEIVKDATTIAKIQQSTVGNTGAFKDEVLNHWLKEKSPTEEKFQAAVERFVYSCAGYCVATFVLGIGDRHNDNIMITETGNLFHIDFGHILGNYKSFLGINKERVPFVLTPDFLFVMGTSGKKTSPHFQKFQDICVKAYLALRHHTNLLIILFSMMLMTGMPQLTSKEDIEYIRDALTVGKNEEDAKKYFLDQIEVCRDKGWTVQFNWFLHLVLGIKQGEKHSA
Chain of Phosphatidylinositol 4,5-bisphosphate 3-kinase catalytic subunit alpha isoform (P42336 whole entry, canonical isoform): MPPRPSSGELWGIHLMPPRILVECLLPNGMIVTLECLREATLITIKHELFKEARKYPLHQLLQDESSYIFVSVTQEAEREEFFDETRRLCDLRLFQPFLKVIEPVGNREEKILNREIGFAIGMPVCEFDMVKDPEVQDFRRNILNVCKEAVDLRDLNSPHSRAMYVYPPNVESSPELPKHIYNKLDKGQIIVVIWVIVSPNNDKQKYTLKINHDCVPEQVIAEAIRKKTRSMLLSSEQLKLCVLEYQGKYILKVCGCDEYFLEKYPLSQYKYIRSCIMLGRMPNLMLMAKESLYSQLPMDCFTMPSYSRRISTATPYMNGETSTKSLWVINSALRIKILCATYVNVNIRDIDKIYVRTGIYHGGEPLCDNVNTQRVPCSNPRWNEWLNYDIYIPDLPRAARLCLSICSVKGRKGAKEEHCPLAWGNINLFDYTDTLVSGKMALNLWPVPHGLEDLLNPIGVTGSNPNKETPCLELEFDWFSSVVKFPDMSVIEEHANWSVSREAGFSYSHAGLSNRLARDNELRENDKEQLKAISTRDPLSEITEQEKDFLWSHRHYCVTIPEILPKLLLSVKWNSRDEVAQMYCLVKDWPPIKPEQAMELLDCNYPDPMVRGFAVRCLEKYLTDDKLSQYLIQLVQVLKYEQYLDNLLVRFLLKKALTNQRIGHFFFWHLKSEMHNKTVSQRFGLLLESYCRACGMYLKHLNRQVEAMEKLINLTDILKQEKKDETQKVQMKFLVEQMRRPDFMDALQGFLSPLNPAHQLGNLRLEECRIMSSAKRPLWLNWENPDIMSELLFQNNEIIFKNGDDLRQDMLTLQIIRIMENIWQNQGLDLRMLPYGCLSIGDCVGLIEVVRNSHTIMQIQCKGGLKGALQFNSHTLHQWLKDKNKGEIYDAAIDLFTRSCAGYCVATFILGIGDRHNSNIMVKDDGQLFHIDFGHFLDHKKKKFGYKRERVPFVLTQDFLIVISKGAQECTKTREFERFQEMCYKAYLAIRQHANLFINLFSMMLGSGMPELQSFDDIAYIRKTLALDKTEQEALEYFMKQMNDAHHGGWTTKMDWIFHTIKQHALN

On to `Cn1c(-c2ccccc2)c(/C=C2\Oc3cc(O)cc(O)c3C2=O)c2ccccc21`, for which, in series [1], the solubility (commonly the concentration that dissolves in the medium under given conditions) is 2 µg/mL (≈ 5.22 µM). In addition, the pIC50 (in general, the IC50 on a negative log10 scale, so that one unit is a factor of ten) in series [2] is 7.02; in series [3], 5.57.
`COc1ccc2c(c1)c(/C=C1\Oc3cc(O)cc(O)c3C1=O)c(C)n2C`: the pIC50 in [4] is 7.27; in the series on PC-3 it was 5.89; in the series on LoVo, 5.60; in the series with Caco-2, 5.14; in series [2] it was 8.40; in series [3], 8.15. This molecule yielded a solubility in series [1] of 1 µg/mL (≈ 2.85 µM). Besides, the inhibition – broadly, the change of the read-out against control, counted positive when it falls – at 3 µM at CYP3A4 was found to be 75%.
For the molecule `COc1ccc2c(c1)c(/C=C1\Oc3cc(O)cc(O)c3C1=O)cn2CCCN1CCOCC1`, the pIC50 in series [4] was 6.19; in series [2], 6.37; in series [3] it was 7.38. The molecule also returned a solubility in series [1] of 3 µg/mL (≈ 6.66 µM). This molecule also showed an inhibition at 3 µM at CYP3A4 of 42%.
In series [1], `O=C1/C(=C/c2c[nH]c3ccc(Cl)cc23)Oc2cc(O)cc(O)c21` had a solubility of 1 µg/mL (≈ 3.05 µM).
Turning to `O=C1/C(=C/c2c(-c3ccccn3)[nH]c3ccccc23)Oc2cc(O)cc(O)c21`, the concentration in solution in series [1] (solubility) was 3 µg/mL (≈ 8.1 µM). Also, the pIC50 in series [2] is 7.66; in series [3] it was 5.44.
The molecule `O=C1/C(=C/c2c(-c3ccc4ccccc4c3)[nH]c3ccccc23)Oc2cc(O)cc(O)c21` gave a solubility in series [1] of 1 µg/mL (≈ 2.38 µM).
With `COc1ccc2c(c1)c(/C=C1\Oc3cc(O)cc(O)c3C1=O)c(C)n2CCCN(C)C`, the pIC50 in series [4] was 6.39; with PC-3, 5.55; in the series on LoVo it was 5.24; with Caco-2, 5.03; in series [2], 6.93. In series [1], this molecule registered a solubility of 32 µg/mL (≈ 75.7 µM).
As for `COc1ccc2[nH]c(C)c(/C=C3\Oc4cc(O)cc(O)c4C3=O)c2c1`, the pIC50 was 7.60 in series [4]; 5.40 in the series on PC-3; 5.44 with LoVo; 5.05 with Caco-2; 8.52 in [2]; 8.52 in series [3]. In addition, in series [1], the concentration in solution (solubility) was 1 µg/mL (≈ 2.96 µM). This molecule also showed an inhibition at 3 µM at CYP3A4 of 79%.
For `O=C1/C(=C/c2c(-c3ccccc3)[nH]c3ccccc23)Oc2cc(O)cc(O)c21`, the pIC50 in series [4] is 5.56; in series [2] it was 6.89; in series [3], 5.99. In series [1], the concentration in solution (solubility) was 1 µg/mL (≈ 2.71 µM).
Regarding `COc1ccc2c(c1)c(/C=C1\Oc3cc(O)cc(O)c3C1=O)c(C)n2CCN1CCOCC1`, the pIC50 in series [4] was 6.81; with PC-3 it was 5.82; with LoVo, 5.64; in the series on Caco-2 it was 5.70; in series [2], 8.05; in [3] it was 7.96. This molecule also registered a solubility in series [1] of 6 µg/mL (≈ 13.3 µM). Besides, at 3 µM the inhibition at CYP3A4 was 64%.
For `COc1ccc2c(c1)c(/C=C1\Oc3cc(O)cc(O)c3C1=O)c(C)n2CCCN1CCOCC1`, the pIC50 in series [4] was 7.12; with PC-3, 5.62; in the series with LoVo it was 5.34; in the series with Caco-2 it was 5.33; in series [2] it was 7.74; in [3], 8.10. The molecule also gave a solubility in series [1] of 1 µg/mL (≈ 2.15 µM). The molecule also showed an inhibition at 3 µM at CYP3A4 of 68%.
In the case of `COc1ccc2c(c1)c(/C=C1\Oc3cc(O)cc(O)c3C1=O)c(C)n2CCCN1CCN(CCO)CC1`, the pIC50 is 6.96 in series [4]; 5.00 in the series on PC-3; 5.00 in the series on LoVo; 5.00 in the series on Caco-2; 6.97 in [2]; 8.22 in series [3]. In series [1], this molecule had a solubility of 36 µg/mL (≈ 70.9 µM).
On to `COc1ccc2[nH]c(-c3cccnc3)c(/C=C3\Oc4cc(O)cc(O)c4C3=O)c2c1`, for which the pIC50 in series [4] was 8.05; with PC-3, 5.72; with LoVo, 5.33; in the series with Caco-2, 5.12; in [2] it was 9.00; in series [3], 9.00. The solubility in series [1] stood at 1 µg/mL (≈ 2.5 µM). The molecule further showed an inhibition at 3 µM against CYP3A4 of 57%.
In series [1], `Cc1[nH]c2ccc(Br)cc2c1/C=C1\Oc2cc(O)cc(O)c2C1=O` gave a solubility of 1 µg/mL (≈ 2.59 µM).
The molecule `Cn1cc(/C=C2\Oc3cc(O)cc(O)c3C2=O)c2ccccc21` yielded a solubility in [1] of 2 µg/mL (≈ 6.51 µM). In addition, the negative logarithm of the IC50 (pIC50) in series [2] is 6.10.
`COc1ccc2c(c1)c(/C=C1\Oc3cc(O)cc(O)c3C1=O)cn2CCCN(C)C`: the figures for the pIC50 in series [4], in [2] and in [3] were 5.62, 5.67 and 7.40, respectively. Besides, the solubility in series [1] was 32 µg/mL (≈ 78.3 µM).
With `COc1ccc2c(c1)c(/C=C1\Oc3cc(O)cc(O)c3C1=O)cn2C`, the pIC50 in series [4] is 6.23; in [2], 7.21; in series [3], 6.97. In [1], this molecule returned a solubility of 1 µg/mL (≈ 2.96 µM).
Turning to `COc1ccc2c(c1)c(/C=C1\Oc3cc(O)cc(O)c3C1=O)c(C)n2CCN1CCN(C)CC1`, the pIC50 was 6.33 in [4]; 5.62 in the series with PC-3; 5.66 in the series with LoVo; 5.33 in the series on Caco-2; 7.96 in [2]; 8.30 in series [3]. Also, the concentration in solution in series [1] (solubility) came to 30 µg/mL (≈ 64.7 µM).
On to `COc1ccc2c(c1)c(/C=C1\Oc3cc(O)cc(O)c3C1=O)cn2CCCN1CCN(CCO)CC1`, for which the figures for the pIC50 in series [4], in [2] and in [3] were 5.87, 5.78 and 7.43, respectively. This molecule also registered a solubility in [1] of 25 µg/mL (≈ 50.7 µM).
On to `COc1ccc2c(c1)c(/C=C1\Oc3cc(O)cc(O)c3C1=O)c(C)n2CCN(C)C`, for which the pIC50 is 6.55 in series [4]; 5.74 in the series on PC-3; 5.77 in the series with LoVo; 5.55 in the series with Caco-2; 7.74 in series [2]; 8.05 in series [3]. This molecule also had a solubility in [1] of 1 µg/mL (≈ 2.45 µM).
For the molecule `COc1ccc2[nH]c(-c3ccccc3)c(/C=C3\Oc4cc(O)cc(O)c4C3=O)c2c1`, the pIC50 in series [4] was 7.96; in the series with PC-3, 6.10; with LoVo, 5.92; in the series with Caco-2, 5.68; in [5], 6.41; in series [2] it was 8.00. Also, the inhibition at 3 µM at CYP3A4 came out at 77%.
On to `O=C1/C(=C/c2c[nH]c3ccccc23)Oc2cc(O)cc(O)c21`, for which the solubility in series [1] was found to be 14 µg/mL (≈ 47.7 µM). For the same molecule, the pIC50 in series [2] is 5.04; in series [3] it was 5.17.
In the case of `COc1ccc2c(c1)c(/C=C1\Oc3cc(O)cc(O)c3C1=O)c(C)n2CCCN1CCN(C)CC1`, the pIC50 is 6.40 in [4]; 5.02 in the series with PC-3; 5.12 in the series on LoVo; 5.00 with Caco-2; 6.82 in series [2]; 7.82 in [3]. The amount in solution in series [1] (solubility) came to 10 µg/mL (≈ 20.9 µM).
The molecule `COc1ccc2[nH]cc(/C=C3\Oc4cc(O)cc(O)c4C3=O)c2c1` came in with a solubility in series [1] of 12 µg/mL (≈ 37.1 µM). This molecule registered an inhibition at 3 µM against CYP3A4 of 58%.
As to `O=C1/C(=C/c2c(-c3ccc(F)cc3)[nH]c3ccccc23)Oc2cc(O)cc(O)c21`, the solubility in [1] worked out at 1 µg/mL (≈ 2.58 µM).
The molecule `O=C1/C(=C/c2c(-c3ccc(Cl)cc3)[nH]c3ccccc23)Oc2cc(O)cc(O)c21` gave a solubility in series [1] of 1 µg/mL (≈ 2.48 µM).

For the origin of these results see ChEMBL document CHEMBL1156153, “Novel benzofuran-3-one indole inhibitors of PI3 kinase-alpha and the mammalian target of rapamycin: hit to lead studies” (Bioorg Med Chem Lett, 2010).
